High-throughput results deposited in PubChem BioAssay by The Scripps Research Institute Molecular Screening Center.
S1P4 antagonist: S1P4 receptor antagonists, primary screen, cell-based; AID 1510, 2009; 220,000 tested, 0.26% active; inhibition, % at 4.98 µM; S1P4-expressing cells, antagonist mode, reporter read-out; in the data active = inhibition above about 29%;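 also: 0% = wells stimulated with agonist and 100% = vehicle wells without agonist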
NPY Y2 blocker: NPY-Y2 receptor antagonists, primary screen, cell-based; Neuropeptide Y receptor type 2 (Homo sapiens), P49146; NPY-Y2 expressing cells, antagonist mode; inhibition, % at 2.7 µM; 140,000 tested, 0.99% active;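 also: 0% = vehicle with agonist challenge and 100% = reference antagonist with challenge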
Target sequence (P49146 whole entry, looked up): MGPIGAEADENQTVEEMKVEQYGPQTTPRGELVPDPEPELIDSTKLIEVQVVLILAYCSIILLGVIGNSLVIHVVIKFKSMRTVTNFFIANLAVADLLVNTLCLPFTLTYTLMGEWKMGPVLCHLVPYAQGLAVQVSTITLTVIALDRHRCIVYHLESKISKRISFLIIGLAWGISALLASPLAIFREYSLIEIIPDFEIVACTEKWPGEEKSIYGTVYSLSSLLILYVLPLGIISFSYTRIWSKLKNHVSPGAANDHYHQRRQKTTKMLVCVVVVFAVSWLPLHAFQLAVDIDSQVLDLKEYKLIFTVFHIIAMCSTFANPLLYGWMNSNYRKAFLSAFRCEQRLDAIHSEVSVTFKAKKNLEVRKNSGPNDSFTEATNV
NPY2 pot ag: NPY-Y2 potentiators or agonists, primary screen, cell-based | cells expressing NPY-Y2, potentiator/agonist read-out | activation, % at 3.6 µM | Neuropeptide Y receptor type 2 (Homo sapiens), P49146 | 220,000 tested, 0.45% active; in the data active = activation above about 27%;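 also: cells stimulated with NPY near EC25 plus isoproterenol at EC100; 0% = vehicle plus submaximal agonist and 100% = vehicle plus saturating agonist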
S1P4 ag: S1P4 receptor agonists, primary screen, cell-based; AID 1509, 2009; activation, % at 4.98 µM; 220,000 tested, 0.35% active; S1P4-expressing cell line, agonist reporter assay; in the data active = activation above about 11%;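 also: 0% = DMSO vehicle and 100% = reference agonist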
NPY-Y1 antag: NPY-Y1 receptor antagonists, primary screen, cell-based. inhibition, % at 3.6 µM. HEK293-CNG Y1 cells, membrane potential fluorescence; NPY at EC95, then isoproterenol. 200,000 tested, 1% active. Neuropeptide Y receptor type 1 (Homo sapiens), P25929;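 active = inhibition above the campaign mean inhibition of all tested compounds plus 3 SD, cut at about 20% in these data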;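 also: 0% = DMSO wells given NPY plus isoproterenol and 100% = isoproterenol alone without NPY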
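Material: Y1- and CNG-channel-expressing HEK293 cells / Probe or stimulus: NPY 25 nM then isoproterenol 1 µM plus Ro 20-1724 25 µM / Doses: 3.6 µM single dose, DMSO 0.4% / Schedule: compound incubation 1 h at room temperature, readout 45 min post-stimulation / Signal: membrane potential fluorescence / Benchmarks: isoproterenol-only wells as full block versus NPY-plus-isoproterenol wells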
NPY1 pot ag: NPY-Y1 receptor potentiators or agonists, primary screen, cell-based; Neuropeptide Y receptor type 1 (Homo sapiens), P25929; 220,000 tested, 0.37% active; AID 1304, 2008; NPY-Y1 expressing cells, potentiator/agonist activation; activation, % at 3.6 µM; in the data active = activation above about 33%, passing the limit was not always enough;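 also: cells stimulated with NPY at EC10 then isoproterenol at EC100; 0% = low agonist plus stimulus and 100% = saturating agonist plus stimulus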
NPY1 antag conf: NPY-Y1 receptor antagonists, retest of hits, confirmation, HEK293-CNG cells, membrane potential fluorescence, triplicate | shares compounds with NPY-Y1 antag | cAMP; NPY challenge against isoproterenol-raised cAMP | inhibition, % at 3.6 µM | 1,200 tested, 21% active | AID 1254, 2008; in the data active = inhibition above about 20%;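 also: 0% = vehicle with agonist plus stimulus and 100% = stimulus alone without agonist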
NPY2 antag ctr: NPY-Y2 receptor antagonists, selectivity check, confirmation, counter-screen for NPY-Y1 antagonist project, HEK293-CNG cells, membrane potential fluorescence, triplicate | shares compounds with NPY-Y1 antag | antagonism; cells given NPY, then isoproterenol | inhibition, % at 3.6 µM | 1,200 tested, 28% active | AID 1255, 2008;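 also: 0% = DMSO with agonist challenge and 100% = reference antagonist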
An asterisk follows results filed as active; . = not tested or not shown. A selection: hits, their analogues and other compounds. The true share with any hit is near 2.4%. Rule as the data show it, unless noted: active = inhibition above about 17%; inactive = the rest.

SMILES	S1P4 antagonist	NPY Y2 blocker	NPY2 pot ag	S1P4 ag	NPY-Y1 antag	NPY1 pot ag	NPY1 antag conf	NPY2 antag ctr
Cc1ccc(-c2[nH]nc(N)c2N=Nc2ccccc2C)cc1	-33	-3	-1	0	-3	-7	.	.
CCOC(=O)c1c(NC(=O)CSc2nnc(C)s2)sc2c1CCC(CC)C2 (configuration not stated)	-8	10	-23	4	34*	-58	15	18*
O=[N+]([O-])c1ccc(O)c(/C=N/NC2=NS(=O)(=O)c3ccccc32)c1	-26	.	-13	-1	35*	-10	0	2
CCOC(=O)c1c(NC(=O)C(F)(OC)C(F)(F)F)sc(C(=O)N2CCCCC2)c1C (configuration not stated)	7	2	9	1	22*	-15	9	4
Nc1nc(N2CCN(C/C=C/c3ccccc3)CC2)nc2ccccc12	4	9	11	1	22*	-22	15	3
COc1ccccc1CCNC(=O)/C(=C/c1cccnc1)NC(=O)c1ccccc1	-4	7	-11	0	5	-38	.	.
Cc1[nH]c2ccccc2c1/C=N/NC(=O)c1cccc(S(=O)(=O)Nc2ccccc2Cl)c1	1	0	12	2	-2	-11	.	.
CCOC(=O)C1=C(CC)Nc2ccccc2N/C1=N\S(=O)(=O)c1ccc2ccccc2c1	-4	.	-8	1	6	5	.	.
CCC(C)(C)n1nnnc1C(c1ccc(C)cc1)N1CCSCC1 (configuration not stated)	4	16	-14	2	24*	13	13	5
CCCC(c1nnnn1Cc1cccs1)N1CCN(C2CCCC2)CC1 (configuration not stated)	-5	15	3	0	25*	-8	5	3
Cc1[nH]nc2c1C(c1ccc(F)cc1)C(C#N)=C(N)O2 (configuration not stated)	10	3	1	-1	-4	4	.	.
Cc1nc(-c2ccccc2)sc1C(N)=O	0	1	-10	-1	5	-17	.	.
O=c1c2cnn(-c3ccccc3)c2ncn1Cc1ccco1	-11	4	5	0	-2	15	.	.
CCCNC(=O)c1nnsc1Sc1ccc(Cl)cc1	10	.	2	-1	1	6	.	.
COc1cc(C)c(C)cc1S(=O)(=O)N1CCN(Cc2ccc3c(c2)OCO3)CC1	-57	11	-23	0	24*	-43	13	11
CC(=O)c1cc(CC=C(C)C)c(O)cc1O	-1	1	-8	-2	-3	6	.	.
CC(C)COc1ccc(Br)cc1CNC(C)(C)C	1	.	26	0	28*	1	20	10
Cc1ccc2nc3c(cc(C(=O)NCC4CCCO4)c(=N)n3CCCOC(C)C)c(=O)n2c1 (configuration not stated)	-21	0	7	7	-1	4	.	.
O=C1N(Cc2cccc(Cl)c2)C[C@@H]2C[C@@H](c3cccn3-c3nccs3)N3CCC[C@@]123	10	.	-25	0	26*	-27	4	6
COc1ccc(CC(=O)OCC(=O)Nc2ccc(Br)cc2)cc1	-20	.	-10	0	7	-13	.	.
CC(=O)Nc1nnc(-c2ccco2)o1	-2	.	-10	-2	0	19	.	.
Cc1ccc(Nc2nc(N)c([N+](=O)[O-])c(N3CCOCC3)n2)cc1	-18	3	2	0	-4	-5	.	.
